This is a sample that favours compounds with a hit; in the whole collection about 2.4% have one here.
Ecoli rRNA inh = reduced GFP signal of wild-type E. coli, primary screen, bacterial rRNA inhibitor project, GFP/RFP fluorescence, OD600, single point. E. coli WT GFP vs humanized-ribosome RFP mutants, 24 h; active compounds read low; DMSO median 0, no signal -100. AID 720706, 2013. actives 1.6% (n = 350,000). GFP signal change (wild-type ribosome), % (test concentration not listed);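 active = significant combined selectivity score with lowered wild-type GFP, culture density cut under 30%, mutant RFP and density less affected; inactive = any of these conditions unmet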
EWS-Fli inh = EWS/Fli-driven NR0B1 reporter inhibitors, primary screen, A673 cells, NR0B1 luciferase, luminescence, MLPCN library; actives 0.67% (n = 350,000); viability-normalised; inhibition, % at 12.6 µM; AID 651661, 2012;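 active = mean inhibition of at least 50% after viability correction, with every replicate also passing that limit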;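 also: firefly luciferase signal divided by Alamar Blue viability fluorescence both relative to DMSO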
E-selectin induc = E-selectin induction in HUVECs, primary screen, imaging, HUVEC, immunofluorescence imaging, single point. P16581. normalized: neutral wells 0, TNF-alpha wells 100. activation, % at 7.58 µM. actives 0.37% (n = 260,000). AID 686992, 2013;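 active = mean E-selectin-positive cell signal at least 10% of the positive control, reached in at least 60% of replicates, without over 20% cell loss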
Target sequence (P16581 whole entry, looked up): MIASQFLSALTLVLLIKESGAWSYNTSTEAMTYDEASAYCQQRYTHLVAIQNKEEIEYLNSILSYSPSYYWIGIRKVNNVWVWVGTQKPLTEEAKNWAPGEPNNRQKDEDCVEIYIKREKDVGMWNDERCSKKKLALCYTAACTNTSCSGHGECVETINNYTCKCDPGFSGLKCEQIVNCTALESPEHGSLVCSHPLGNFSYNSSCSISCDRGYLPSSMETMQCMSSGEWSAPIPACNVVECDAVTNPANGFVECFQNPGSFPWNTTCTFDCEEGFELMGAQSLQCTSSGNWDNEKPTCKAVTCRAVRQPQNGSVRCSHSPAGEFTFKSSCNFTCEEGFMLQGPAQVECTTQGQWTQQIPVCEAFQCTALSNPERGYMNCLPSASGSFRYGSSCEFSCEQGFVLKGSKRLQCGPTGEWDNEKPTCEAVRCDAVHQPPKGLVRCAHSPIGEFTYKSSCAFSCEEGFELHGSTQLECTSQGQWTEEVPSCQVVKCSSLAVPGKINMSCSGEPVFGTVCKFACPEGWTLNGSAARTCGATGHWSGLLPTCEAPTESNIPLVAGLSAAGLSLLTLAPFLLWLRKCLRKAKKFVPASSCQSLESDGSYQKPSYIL
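Test system – human umbilical vein endothelial cells (HUVEC), E-selectin induction · Input – 3,000 HUVEC seeded per well · Buffer or medium – EGM-2, gelatin · Compound dosing – single-point compound dose · Detection – immunofluorescence imaging · Measure – percent E-selectin-positive cells · Controls – TNF-alpha high, DMSO low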
LGR2 antag = inhibitors of bursicon-induced LGR2 CRE-luciferase signal, primary screen, cell-based, HEK293, CRE-luciferase reporter, bursicon stimulation | Drosophila bursicon receptor LGR2 (rickets) | bursicon-stimulated, 4 h | inhibition, % at 9.99 µM | actives 0.35% (n = 380,000) | AID 720647, 2013;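 active = drop in luminescence signal, shown as inhibition above about 50% in the replicate tests, limit read from the data, passing the limit was not always enough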;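 also: agonist challenge used bursicon conditioned medium at about half maximal strength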
A number is an active result.

What do the screens show for `Cc1cc(N2CCN(C(c3ccnc4ccccc34)c3nnnn3-c3c(C)cccc3C)CC2)c2ccccc2n1` (stereo unspecified)?
Ecoli rRNA inh: -25.6; EWS-Fli inh: inactive; E-selectin induc: inactive; LGR2 antag: inactive

How did CCOc1cc(/C=C2\CN(C)C/C(=C\c3ccc(O)c(OCC)c3)C2=O)ccc1O do in these assays?
Ecoli rRNA inh: inactive; EWS-Fli inh: 52.6; E-selectin induc: inactive; LGR2 antag: inactive

What do the screens show for `COc1cccc(NC(=O)CN(C)CC(=O)Nc2ccc(Br)cc2)c1`?
Ecoli rRNA inh: -34.3; EWS-Fli inh: inactive; LGR2 antag: inactive

How did Cc1ccc(-c2nc3cnccn3c2Nc2ccc3c(c2)OCO3)o1 do in these assays?
Ecoli rRNA inh: -17.0; EWS-Fli inh: inactive; E-selectin induc: inactive; LGR2 antag: inactive

What do the screens show for `C[C@@H]1CN([C@H](C)CO)C(=O)c2cccc(NC(=O)C3CC3)c2O[C@@H]1CN(C)Cc1ccccc1`?
Ecoli rRNA inh: inactive; EWS-Fli inh: inactive; E-selectin induc: 72.0; LGR2 antag: inactive

Results for O=C(C[C@H]1CC[C@@H](NC(=O)c2ccccn2)[C@H](CO)O1)NCc1cc(F)cc(F)c1 ?
Ecoli rRNA inh: inactive; EWS-Fli inh: inactive; E-selectin induc: inactive; LGR2 antag: inactive

What do the screens show for `C/C(=N\N=C(/N)SC1CC(=O)N(c2ccc(Cl)c(Cl)c2)C1=O)c1cccs1` (stereo unspecified)?
Ecoli rRNA inh: -39; EWS-Fli inh: inactive; LGR2 antag: inactive

What do the screens show for `Cc1nn(-c2ccc(C(=O)O)cc2)c2c1C(=O)CC(C)(C)C2`?
Ecoli rRNA inh: inactive; EWS-Fli inh: inactive; E-selectin induc: inactive; LGR2 antag: inactive

Results for COc1ccc(CN(C)C[C@H]2OCCCC[C@@H](C)Oc3ccc(NC(=O)Nc4ccc(C(F)(F)F)cc4)cc3C(=O)N([C@H](C)CO)C[C@H]2C)cc1 ?
Ecoli rRNA inh: inactive; EWS-Fli inh: 56.1

Results for COc1cc(NC(=O)c2cc(-c3ccccc3Cl)on2)cc(OC)c1OC ?
Ecoli rRNA inh: inactive; EWS-Fli inh: 62; E-selectin induc: inactive; LGR2 antag: inactive

How did COC(=O)[C@@H]1[C@@H](CO)[C@@H]2Cn3c(ccc(-c4cccc(F)c4)c3=O)[C@@H]2N1Cc1ccccn1 do in these assays?
Ecoli rRNA inh: inactive; EWS-Fli inh: inactive; E-selectin induc: inactive; LGR2 antag: inactive

How did C[C@H](O)[C@@]1(O)CC[C@H]2[C@@H]3CC[C@@H]4C[C@H](O)CC[C@]4(C)[C@H]3CC[C@@]21C do in these assays?
Ecoli rRNA inh: inactive; EWS-Fli inh: inactive; LGR2 antag: inactive

How did C[C@@H]1CN([C@H](C)CO)C(=O)c2cccc(NC(=O)c3nc4ccccc4s3)c2O[C@H]1CN(C)C(=O)Nc1ccc(C(F)(F)F)cc1 do in these assays?
Ecoli rRNA inh: inactive; EWS-Fli inh: inactive; LGR2 antag: inactive

Results for Cc1ccc(S(=O)(=O)Nc2ccc3c(c2)C(=O)N([C@H](C)CO)C[C@@H](C)[C@H](CN(C)Cc2ccc(C(F)(F)F)cc2)OCCCC[C@H](C)O3)cc1 ?
Ecoli rRNA inh: inactive; EWS-Fli inh: 65.8; LGR2 antag: inactive

How did O=C(C[C@H]1CC[C@H]2[C@@H](COC[C@H](O)CN2CC2CCCC2)O1)NCC1CC1 do in these assays?
Ecoli rRNA inh: inactive; EWS-Fli inh: inactive; E-selectin induc: inactive; LGR2 antag: inactive

How did CCNC(=S)N/N=C/c1cn(Cc2ccc(F)cc2)c2ccccc12 do in these assays?
EWS-Fli inh: inactive; E-selectin induc: inactive

Results for CC(C)(C)c1ccc(OCCC(=O)OCC(=O)NCc2ccccc2)cc1 ?
Ecoli rRNA inh: -34; EWS-Fli inh: inactive; E-selectin induc: inactive; LGR2 antag: inactive

What do the screens show for `CCOC(=O)C(=Cc1cc(=O)c(OC)co1)C(=O)OCC`?
EWS-Fli inh: 70; E-selectin induc: inactive; LGR2 antag: inconclusive

Results for CSc1nc2c(cnn2-c2ccc(C)c(C)c2)c(=O)[nH]1 ?
Ecoli rRNA inh: inactive; EWS-Fli inh: inactive; E-selectin induc: 48.3; LGR2 antag: inactive

Results for CC(=O)Nc1ccc(Nc2nc(-c3c(C)nc4ccccn34)cs2)cc1 ?
Ecoli rRNA inh: inactive; EWS-Fli inh: 57; E-selectin induc: inactive; LGR2 antag: inactive

How did Clc1ccc(-c2cn(-c3ccc(Cl)cc3)c3[n+]2CCCCC3)cc1 do in these assays?
Ecoli rRNA inh: -46; EWS-Fli inh: inactive; E-selectin induc: inactive; LGR2 antag: inactive

What do the screens show for `O=C1N[C@H](c2ccccc2)COCc2cn(nn2)CC[C@H]1Cc1ccc(C(F)(F)F)cc1`?
Ecoli rRNA inh: inactive

How did CCOc1ccc2nc(N3CCCCCC3)sc2c1 do in these assays?
Ecoli rRNA inh: -32; EWS-Fli inh: inactive; LGR2 antag: inactive

How did COc1ccc(C(=O)C(CN2CCOCC2)c2ccccc2)cc1 (stereo unspecified) do in these assays?
Ecoli rRNA inh: -50; EWS-Fli inh: inactive; LGR2 antag: 54

Results for COC(=O)C1=C(C)N(Cc2ccc(C(F)(F)F)cc2)C(=NCc2ccccc2)NC1c1cccc(F)c1 (stereo unspecified) ?
Ecoli rRNA inh: inactive; EWS-Fli inh: inactive; E-selectin induc: inactive; LGR2 antag: 58

Results for CC(=O)N(C)C[C@H]1Oc2ccc(NC(=O)NC(C)C)cc2C(=O)N(C)C[C@H]1C ?
Ecoli rRNA inh: inactive

How did Cn1c(/C(C#N)=C/c2cccc(O)c2)nc2ccccc21 do in these assays?
Ecoli rRNA inh: -24; EWS-Fli inh: inactive; E-selectin induc: inactive; LGR2 antag: inactive

What do the screens show for `C[C@@H]1CN([C@H](C)CO)C(=O)c2cc(NC(=O)Cc3ccccc3)ccc2O[C@@H](C)CCCCO[C@@H]1CN(C)S(C)(=O)=O`?
Ecoli rRNA inh: inactive; EWS-Fli inh: inactive; E-selectin induc: inactive; LGR2 antag: inactive

Results for COc1ccc(N(/N=C2\Sc3ccccc3C2=O)C(C)=O)cc1 ?
LGR2 antag: inactive

How did CSc1ccc(CN(C)C(=O)C(Cc2ccccc2)NC(=O)c2ccccc2)cc1 (stereo unspecified) do in these assays?
Ecoli rRNA inh: inactive; E-selectin induc: inactive; LGR2 antag: inactive

What do the screens show for `CCc1cc(C(=O)c2ccc(OC)cc2)c(NC(=O)COCC(=O)O)s1`?
Ecoli rRNA inh: inactive; EWS-Fli inh: inactive; E-selectin induc: inactive; LGR2 antag: inactive

How did CCCc1[nH]n(-c2nc3ccccc3s2)c(=O)c1C=NCC1CCCO1 (stereo unspecified) do in these assays?
Ecoli rRNA inh: -25; LGR2 antag: inactive

How did CO[C@@H]1CN(C)C(=O)c2cc(NC(=O)c3ccc(-c4ccccc4)cc3)ccc2OC[C@@H](C)NC[C@@H]1C do in these assays?
Ecoli rRNA inh: inactive; EWS-Fli inh: 75; E-selectin induc: inactive; LGR2 antag: inactive
